Results taken from ChEMBL document CHEMBL2321650, “Novel HldE-K inhibitors leading to attenuated Gram negative bacterial virulence” (J Med Chem, 2013).
Values after ≈ are worked out from the molar mass of the structure shown.

How the values were obtained:
[1] = Inhibition of Escherichia coli O18:K1 C7 hldE-K expressed in Escherichia coli BL21 using beta-heptose 7-phosphate as substrate incubated for 30 mins prior to substrate addition measured after 30 mins by luminescence assay
In short: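 E. coli HldE (His-tagged, IPTG-induced, Ni-NTA-purified), 3 nM, preincubated 30 min at room temperature with inhibitor in Hepes pH 7.5, MnCl₂, KCl, 0.012% Triton-X100, DTT, MBP. Reaction with 0.2 μM heptose 7-phosphate and 0.2 μM ATP, 30 min at room temperature. Remaining ATP read by luciferase/luciferin luminescence; 6−10 concentrations fitted to a Langmuir model for IC50.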

Escherichia coli [2] = experiment: Antimicrobial activity against acrAB, tolC-deficient Escherichia coli str. K-12 substr. MG1655 after overnight incubation in presence of erythromycin; format: functional
In short: (§1)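 Broth microdilution MIC in cation-adjusted MHB, final inoculum 5 × 10⁵ CFU/mL from early-to-log preculture; serial compound dilutions in 2% DMSO, overnight at 35 °C, growth scored visually. Each strain tested with and without erythromycin (1 μg/mL for K12 ΔacrAB ΔtolC, 8 μg/mL for K1 wild type, 1 μg/mL for K1 ΔtolC).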

Escherichia coli [3] = experiment: Antimicrobial activity against acrAB, tolC-deficient Escherichia coli str. K-12 substr. MG1655 after overnight incubation in absence of erythromycin; format: functional; in short: as §1
Escherichia coli [4] = experiment: Antimicrobial activity against tolC-deficient Escherichia coli O18:K1:H7 after overnight incubation in absence of erythromycin; format: functional; in short: as §1
Escherichia coli [5] = experiment: Antimicrobial activity against tolC-deficient Escherichia coli O18:K1:H7 after overnight incubation in presence of erythromycin; format: functional; in short: as §1
HepG2 = experiment: Cytotoxicity against human HepG2 cells after overnight incubation by one cell proliferation assay; format: cell-based
In short: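 HepG2 cells at 2 × 10⁴ per well in EMEM with 10% FBS, grown overnight at 37 °C in 5% CO₂. Medium then replaced by compound dilutions in medium with 2% DMSO for overnight incubation. Viability read by CellTiter Aqueous One MTS absorbance at 490 nm.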

SMILES | IC50 [1] [nM] | further results
COc1cccc(OC)c1-c1cnnc(NCc2nc3ccccc3n2C)n1 | > 300000 | 
O=C(CO)NCCOc1ccc2sc(CNc3nncc(-c4c(Cl)cccc4Cl)n3)nc2c1 | 71 | MIC (Escherichia coli [2]): 4 µg/mL; MIC (Escherichia coli [3]): > 32 µg/mL; MIC (Escherichia coli [4]): > 32 µg/mL; MIC (Escherichia coli [5]): > 32 µg/mL
COc1cccc(OC)c1-c1cnnc(NCc2nc3ccc(Cl)cc3s2)n1 | 27000 | 
COc1cccc(OC)c1-c1cnnc(N2CCCCC2c2nc3ccccc3s2)n1 (stereo not drawn) | > 300000 | 
Oc1ccc2sc(CNc3nncc(-c4c(Cl)cccc4Cl)n3)nc2c1 | 75 | MIC (Escherichia coli [2]): > 32 µg/mL; MIC (Escherichia coli [3]): > 32 µg/mL; MIC (Escherichia coli [4]): > 32 µg/mL; MIC (Escherichia coli [5]): > 32 µg/mL
OCCOc1ccc2sc(CNc3nncc(-c4c(Cl)cccc4Cl)n3)nc2c1 | 18 | MIC (Escherichia coli [2]): 0.5 µg/mL; MIC (Escherichia coli [3]): 16 µg/mL (≈ 35.7 µM); MIC (Escherichia coli [4]): > 32 µg/mL; MIC (Escherichia coli [5]): 32 µg/mL; Activity (HepG2): > 32 µg/mL
COc1cccc(OC)c1-c1cnnc(NCc2nc3cc(N)ccc3s2)n1 | 1400 | 
COc1cccc(OC)c1-c1cnnc(N(CCCO)Cc2nc3ccccc3s2)n1 | > 300000 | 
COc1cccc(OC)c1-c1cnnc(NCc2nc(C)c(C)s2)n1 | 6000 | 
CS(=O)(=O)NC(=O)COc1ccc2sc(CNc3nncc(-c4c(Cl)cccc4Cl)n3)nc2c1 | 16 | MIC (Escherichia coli [2]): > 32 µg/mL; MIC (Escherichia coli [3]): > 32 µg/mL; MIC (Escherichia coli [4]): > 32 µg/mL; MIC (Escherichia coli [5]): > 32 µg/mL
COc1cccc(OC)c1-c1cnnc(NCc2ccc3ccccc3n2)n1 | > 300000 | 
COc1cccc(OC)c1-c1cnnc(NCc2nc3ccccc3o2)n1 | 34000 | 
COc1cccc(OC)c1-c1cnnc(NCc2cc(C)n(C)n2)n1 | 25000 | 
NCC(=O)NCCOc1ccc2sc(CNc3nncc(-c4c(Cl)cccc4Cl)n3)nc2c1 | 100 | MIC (Escherichia coli [2]): 4 µg/mL; MIC (Escherichia coli [3]): 32 µg/mL (≈ 63.4 µM); MIC (Escherichia coli [4]): > 32 µg/mL; MIC (Escherichia coli [5]): 32 µg/mL; Activity (HepG2): 18 µg/mL
COc1ccc2sc(CNc3nncc(N4CCCCC4CO)n3)nc2c1 (stereo not drawn) | > 300000 | 
COc1ccc2sc(CNc3nncc(-c4c(C)cc(C#N)cc4C)n3)nc2c1 | 1400 | 

SMILES | IC50 [1] [nM] | further results
COc1cccc(OC)c1-c1cnnc(NCc2ccccn2)n1 | > 300000 | 
COc1cccc(OC)c1-c1cnnc(NCc2nc3c(s2)CCCC3)n1 | 1900 | 
CCOC(=O)c1sc(CNc2nncc(-c3c(OC)cccc3OC)n2)nc1C | > 300000 | 
COc1ccc2sc(CNc3nncc(-c4c(C)cc(-c5ccc(OC)nc5)cc4C)n3)nc2c1 | 890 | 
COc1ccc2sc(CNc3nncc(-c4c(OC)cccc4OC)n3)nc2c1 | 670 | 
NCCOc1ccc2sc(CNc3nncc(-c4c(Cl)cccc4Cl)n3)nc2c1 | 185 | 
COc1cccc(OC)c1-c1cnnc(NCc2cc3ccccc3s2)n1 | > 300000 | 
COc1cccc(OC)c1-c1cnnc(NCc2nc3cc(Cl)ccc3s2)n1 | 1600 | 
COc1cccc(OC)c1-c1cnnc(NCc2nc3cc(C)ccc3s2)n1 | 1500 | 
COc1cccc(OC)c1-c1cnnc(NCc2cc(C)c(C)o2)n1 | > 300000 | 
COc1cccc(OC)c1-c1cnnc(NCc2nc3cc(NC(C)=O)ccc3s2)n1 | 7600 | 
CN(C)CCOc1ccc2sc(CNc3nncc(-c4c(Cl)cccc4Cl)n3)nc2c1 | 82 | MIC (Escherichia coli [2]): 4 µg/mL; MIC (Escherichia coli [3]): 32 µg/mL (≈ 67.3 µM); MIC (Escherichia coli [4]): > 32 µg/mL; MIC (Escherichia coli [5]): 16 µg/mL; Activity (HepG2): > 32 µg/mL
COc1ccc2sc(CNc3nncc(-c4cc(-c5cccnc5)ccc4Cl)n3)nc2c1 | 150 | 
COc1ccc2sc(CNc3nncc(-c4cc(NC(C)=O)ccc4Cl)n3)nc2c1 | 1400 | 
COc1cccc(OC)c1-c1cnnc(NCc2nc(C)c(CCO)s2)n1 | > 300000 | 
